pIC50: −log10 of the molar value.
Assay: Cytotoxicity against human GM00637 cells assessed as reduction in mean cell viability after 72 hrs by MTT assay
Type: cell-based
Conditions: GM00637, 72 h
Summary of the method: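 SV40-transformed normal skin fibroblasts (GM00637) in MEM Eagle–Earle BSS with 15% heat-inactivated FBS, 2 mM L-glutamine, 2× amino acids and vitamins. Seeded at 10,000 cells/well and left 24 h to adhere. Ethanol-delivered compound (1% final) for 72 h at 37 °C, 5% CO₂. MTT formazan in DMSO read at 550/690 nm. Viability relative to vehicle; IC₅₀ by nonlinear regression.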

CO[C@@]12[C@H](COC(N)=O)C3=C(C(=O)C(C)=C(N)C3=O)N1C[C@@H]1N[C@@H]12 [MITOMYCIN]
pIC50: 6.34
